According to the RNAGym collection of RNA variant scans (doi:10.1126/science.aae0568):
Fewer inactive variants are shown than the library holds.

B1: tRNA (parent)
chain: GUUCCGUUGGCGUAAUGGUAACGCGUCUCCCUCCUAAGGAGAAGACUGCGGGUUCGAGUCCCGUACGGAACG

Variants of: B1
Experiment: yeast fitness relative to wild type (ratio to wild type); higher = fitter; tRNA-Arg(CCU), competitive growth, 37 C, YPD
Summary of the method: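 A pool of Saccharomyces cerevisiae strains, each with a tRNA-Arg(CCU) gene variant at the native genomic locus, was competed in YPD at 37°C for 24 hours across six parallel replicates. The variants had been chemically synthesised at a 3% per-site mutation rate over 69 sites, and gene amplicons before and after competition were read by 100-nucleotide paired-end sequencing. Darwinian fitness relative to wild type rested on changes in genotype frequencies. Genotypes required ≥ 100 starting reads, and estimates < 0.5 were set to 0.5.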

| Variant | yeast fitness |
| --- | --- |
| C5G C11A A40C U64C | ≤ 0.5 |
| C5U A21G C27U G41A C66A | ≤ 0.5 |
| C5G A45C U54G | 0.622 |
| C5G A20U A57U | ≤ 0.5 |
| C5G U8C G41A | ≤ 0.5 |
| C5G A20G A36C A70C | ≤ 0.5 |
| C5G A15U U28C | ≤ 0.5 |
| C5G U16C C31U | 0.627 |
| C5G U7C G23A | ≤ 0.5 |
| C5G G10C G52A U54A | 0.55 |
| C5G U8A A15G G41C U47A | ≤ 0.5 |
| C5U A15G A42U | 0.703 |
| C5U A21G A42U U54G | 0.533 |
| C5G U32A G56A | 0.634 |
| C5U A21C A43C | ≤ 0.5 |
| C5U A15U C29U C31U C34U C55U | ≤ 0.5 |
| C5U A20U | 0.94 |
| C5G U47C G51A A65C | 0.548 |
| C5G G25A A65G | 0.763 |
| C5G C27U G41C C61U C66G | ≤ 0.5 |
| C5U A21U C29U C30G A70U | 0.543 |
| C5G U7A | 0.792 |
| C5G U7G | 0.564 |
| C5G A20C C29G G38C | 0.529 |

| Variant | yeast fitness |
| --- | --- |
| C5G U32C A45G C46A | 0.907 |
| C5U C11U A14U | 0.57 |
| C5U A21U A36U A65G | ≤ 0.5 |
| C5G G17A A20C C49G G63A | ≤ 0.5 |
| C5G G9C A20G A40C G58A | ≤ 0.5 |
| C5U A15G A20C U26C G41C G52C A57U A65U | ≤ 0.5 |
| C5U A45C C61G | 0.536 |
| C5G C29U G39A G58C A69U | ≤ 0.5 |
| C5U A21G A42C | 0.761 |
| C5U A21G A42U | 0.908 |
| C5G A20U C30U | ≤ 0.5 |
| C5G C33U A65C G68C | ≤ 0.5 |
| C5G G39C A69U | 0.538 |
| C5G C11U A42U G68A | ≤ 0.5 |
| C5G C33A A65U | ≤ 0.5 |
| C5U C22A C31U G68C | ≤ 0.5 |
| C5G U7C G10A C29G | ≤ 0.5 |
| C5G G25C | 1.06 |
| C5G G25A | 0.981 |
| C5U A21U C30G G52A A70U | 0.534 |
| C5U A15C G23C | ≤ 0.5 |
| C5G C22U C27U A36G | ≤ 0.5 |
| C5U A15G U16C C66U | ≤ 0.5 |
| C5G G17A U26C | ≤ 0.5 |

| Variant | yeast fitness |
| --- | --- |
| C5G C34G A40G G48C G63A C66U | ≤ 0.5 |
| C5G C27G C34G G63C C66U | ≤ 0.5 |
| C5G G6A C24U | 0.577 |
| C5G A15C C22A G63A A65G | ≤ 0.5 |
| C5G A36G A43U | 0.549 |
| C5U A36U C60U | 0.81 |
| C5G C60G C62G G67C A69U | 0.654 |
| C5U A21C G44C | 0.529 |
| C5G C11A A14G G25C C29G | 0.517 |
| C5G C24A | 0.96 |
| C5G C24G | 0.604 |
| C5G C46G | 0.751 |
| C5U A20C G63A | 0.607 |
| C5G G9A C61U | ≤ 0.5 |
| C5G C30A A36G | 0.568 |
| C5G C46A A57G | 0.705 |
| C5G A20U G56A | 0.572 |
| C5G C11U A45C | ≤ 0.5 |
| C5G A65C | 0.775 |
| C5G A42C G51C A65G | ≤ 0.5 |
| C5G G12A A14G U35A | ≤ 0.5 |
| C5G U26C C34G U54C | ≤ 0.5 |
| C5G C27A A37C C55G | ≤ 0.5 |
| C5G G17C G23C A57C | ≤ 0.5 |

| Variant | yeast fitness |
| --- | --- |
| C5G U28A A40C | 0.581 |
| C5G G10C U13G A40G U54A | ≤ 0.5 |
| C5U A45G G67A | 0.743 |
| C5G A36U C66U | ≤ 0.5 |
| C5G A21G | 0.997 |
| C5G U26C C29U | ≤ 0.5 |
| C5U A21G A42U G58A C66U | 0.706 |
| C5G A36U G41A A65U | 0.549 |
| C5G U8A | 0.641 |
| C5G C31A A45C | ≤ 0.5 |
| C5G U59G G63C | ≤ 0.5 |
| C5G G17A C22U U28C C46U G58A | ≤ 0.5 |
| C5G C30G G56C C61U A65C | 0.616 |
| C5G C27U C46U | 0.754 |
| C5G C27G C33U G56A A69U | 0.52 |
| C5U A36G C55G C66G | ≤ 0.5 |
| C5G C11G C27G G67U | ≤ 0.5 |
| C5U C11U A15U C31U C49U | ≤ 0.5 |
| C5G G38C | 0.565 |
| C5G C30A C34G | ≤ 0.5 |
| C5G G51A A69U | 0.528 |
| C5G G10A C11G U16G C33G | 0.551 |
| C5U A14G G51A A65C | ≤ 0.5 |
| C5G C24G C30G C31U U35A A36U G44A C60U A70C | ≤ 0.5 |

| Variant | yeast fitness |
| --- | --- |
| C5U A21G U28C A36G C55A | ≤ 0.5 |
| C5U A14C U19C | 0.528 |
| C5U A21C G44C C46U | 0.532 |
| C5U A14C C34G A37U A40U C66U | ≤ 0.5 |
| C5G A65U C66G | ≤ 0.5 |
| C5G A20C C33U C62G | ≤ 0.5 |
| C5U A57U | 0.663 |
| C5G A57C | 0.716 |
| C5U A14U C31A C46U G48A C49U | 0.568 |
| C5G A43U | 0.719 |
| C5G A43C | 0.744 |
| C5G U7C G51C | 0.564 |
| C5G A20U G25A C31U G41A C55G | ≤ 0.5 |
| C5G U28G G38C | ≤ 0.5 |
| C5U A37G | 0.795 |
| C5G A21U C27U U28G C33G A36G | ≤ 0.5 |
| C5G A15G | 0.819 |
| C5G A21G G51A | 0.617 |
| C5G C55A A57U | 0.55 |
| C5G C29A A36G A42C G44A C49U C60U | ≤ 0.5 |
| C5G C46G A65G | 0.594 |
| C5G G6A U47A G68C | 0.546 |
| C5U A20C U32C A40U G50A G52A | ≤ 0.5 |
| C5U A14G G50C C55U A57G C66U | ≤ 0.5 |

| Variant | yeast fitness |
| --- | --- |
| C5G G44A | 1.02 |
| C5G G44U | 0.626 |
| C5G C30G A65C C66U | ≤ 0.5 |
| C5G C66U G67A | 0.533 |
| C5G A15U A69U | 0.698 |
| C5G C31U | 0.867 |
| C5G C30U A65U | ≤ 0.5 |
| C5U A43G C49G A69C | ≤ 0.5 |
| C5G C24G A40U | 0.57 |
| C5G U64G | 0.86 |
| C5G U26G C34G A40C C46U | ≤ 0.5 |
| C5G U32A A70U | ≤ 0.5 |
| C5G C11U C22A | ≤ 0.5 |
| C5U C11A A20C C22G C30U C31G | ≤ 0.5 |
| C5G G18A G25A A42G | ≤ 0.5 |
| C5U C11U A15G U53A A65G | ≤ 0.5 |
| C5G C55G | 0.685 |
| C5G C11G C31G | ≤ 0.5 |
| C5G U28C U35A | 0.545 |
| C5U C11A G50C | 0.598 |
| C5G G25A C46A | 0.651 |
| C5G C24U U26C C31U | 0.749 |
| C5G U8A G41C G63A | ≤ 0.5 |
| C5U A14C C46A G63C A69U | ≤ 0.5 |

| Variant | yeast fitness |
| --- | --- |
| C5G A15C U32C C46U U53G | ≤ 0.5 |
| C5G A20G C62U C66G | 0.663 |
| C5G A15C G58A G67C | ≤ 0.5 |
| C5G C11U G25C G52U | 0.618 |
| C5G C22A A37G G50C | 0.55 |
| C5U C11U A20U | 0.561 |
| C5U A14G A21U G56C G68C | ≤ 0.5 |
| C5G A36C A42G C55U C62G A69U | ≤ 0.5 |
| C5G A20G A37G C46G A57C | ≤ 0.5 |
| C5G C22A A37G | ≤ 0.5 |
| C5G C34A G50C | ≤ 0.5 |
| C5U C22A A36U | 0.828 |
| C5G C11A A20C C29U | ≤ 0.5 |
| C5G U7C C11G G23C U26C C27U A42U | ≤ 0.5 |
| C5G C34A | 0.702 |
| C5G A20C A42U G44A C61G | ≤ 0.5 |
| C5G A15U U53A | ≤ 0.5 |
| C5G A20C | 0.813 |
| C5G U13C C22G G23U C29G A45C G68C A69G | 0.531 |
| C5G G17A A20C G52A A65U | ≤ 0.5 |
| C5G A36U C46G C62A A69C | ≤ 0.5 |
| C5G A15G U16A A20G U28A C30A C33A A36U U47C A69C | ≤ 0.5 |
| C5U A37G C62G G68C | ≤ 0.5 |
